From ChEMBL document CHEMBL3244286, “Inactivation of trypsin-like proteases by sulfonylation. Variation of positively charged group and inhibitor length” (J Med Chem, 1978)
pKi: −log10 of the molar value.

Key:
[1] = target: T1, Plasma kallikrein (Homo sapiens, UniProt P03952); assay: Inhibition of 2 X 10^-7 M human plasma kallikrein using Z-Lys-nitrophenyl ester as substrate assessed as second-order rate inactivation constant incubated up to 1 hr at pH 7.4
Method in brief: (§1)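 Enzyme and inhibitor incubated at room temperature in 0.1 M tris chloride, pH 7.4, with no more than 1% DMF from stocks. Aliquots were withdrawn and residual activity was assayed with Z-Lys-nitrophenyl ester. Protease concentration was set by methylumbelliferyl p-guanidinobenzoate titration. Decay was first order, k1 = 0.693/t1/2 (min), and the second-order constant is k1 divided by inhibitor concentration. Incubations with little loss of activity were stopped at 1 h.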

[2] = species on record: Bos taurus; assay: Inhibition of 6.4 X 10^-7 M bovine trypsin using Z-Lys-nitrophenyl ester as substrate assessed as second-order rate inactivation constant incubated up to 1 hr at pH 7.4; method in brief: as §1
[3] = target: Prothrombin (Bos taurus) (UniProt P00735); assay: Inhibition of 16 X 10^-7 M bovine thrombin using Z-Lys-nitrophenyl ester as substrate assessed as second-order rate inactivation constant incubated up to 1 hr at pH 7.4; method in brief: as §1
[4] = target: T2, Plasminogen (Homo sapiens, UniProt P00747); assay: Inhibition of 4.8 X 10^-7 M human plasmin using Z-Lys-nitrophenyl ester as substrate assessed as second-order rate inactivation constant incubated up to 1 hr at pH 7.4; method in brief: as §1
[5] = target: T1, Plasma kallikrein; assay: Inhibition of 2 X 10^-7 M human plasma kallikrein using Z-Lys-nitrophenyl ester as substrate assessed as half time required for enzyme inactivation at 5X10'-6 M at pH 7.4; details: in the assay text read “5.4X10'-4 M” for “5X10'-6 M”; method in brief: as §1
[6] = target: Prothrombin (Bos taurus) (UniProt P00735); assay: Inhibition of 16 X 10^-7 M bovine thrombin using Z-Lys-nitrophenyl ester as substrate assessed as half time required for enzyme inactivation at 5X10'-5 M at pH 7.4; method in brief: as §1
[7] = target: Urokinase-type plasminogen activator (Homo sapiens) (UniProt P00749); assay: Inhibition of 51 X 10^-7 M human urokinase using Z-Lys-thiobenzyl ester as substrate assessed as second-order rate inactivation constant incubated up to 1 hr at pH 7.4
[8] = target: Urokinase-type plasminogen activator (Homo sapiens) (UniProt P00749); assay: Inhibition of 2 X 10^-7 M human urokinase using Z-Lys-thiobenzyl ester as substrate assessed as second-order rate inactivation constant incubated up to 1 hr at pH 7.4; details: in the assay text read “51 X 10^-7 M” for “2 X 10^-7 M”
Method in brief: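 Purified urokinase incubated with inhibitor at room temperature in 0.1 M tris chloride, pH 7.4, with no more than 1% DMF. Residual activity in aliquots was read with Z-Lys-thiobenzyl ester. Enzyme was active-site titrated with methylumbelliferyl p-guanidinobenzoate. First-order k1 = 0.693/t1/2 (min), divided by inhibitor concentration to give the second-order rate. Incubations were not run past 1 h when loss was low.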

[9] = Competitive inhibition of 6.4 X 10^-7 M bovine trypsin using Z-Lys-nitrophenyl ester as substrate incubated up to 1 hr at pH 6; parameters: species or system Bos taurus
Method in brief: (§2)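 Ki for competitive inhibition measured at pH 6 with Z-Lys-nitrophenyl ester as substrate. Enzyme concentrations were set by active-site titration with methylumbelliferyl p-guanidinobenzoate. Compounds were added from DMF stocks, with no more than 1% DMF in the reaction.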

[10] = target: T2, Plasminogen; assay: Competitive inhibition of 4.8 X 10^-7 M human plasmin using Z-Lys-nitrophenyl ester as substrate incubated up to 1 hr at pH 6; method in brief: as §2
[11] = target: T1, Plasma kallikrein; assay: Competitive inhibition of 2 X 10^-7 M human plasma kallikrein using Z-Lys-nitrophenyl ester as substrate incubated up to 1 hr at pH 6; method in brief: as §2
[12] = target: Prothrombin (Bos taurus, UniProt P00735); assay: Competitive inhibition of 16 X 10^-7 M bovine thrombin using Z-Lys-nitrophenyl ester as substrate incubated up to 1 hr at pH 6
Method in brief: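 Ki for competitive inhibition was determined at pH 6 against Z-Lys-nitrophenyl ester hydrolysis, following previously published procedures. Active enzyme concentration was set by titration with methylumbelliferyl p-guanidinobenzoate. Inhibitors were added from DMF stock solutions, with DMF at no more than 1% of the reaction mixture.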

T1 sequence (P03952 20-390 limits assumed): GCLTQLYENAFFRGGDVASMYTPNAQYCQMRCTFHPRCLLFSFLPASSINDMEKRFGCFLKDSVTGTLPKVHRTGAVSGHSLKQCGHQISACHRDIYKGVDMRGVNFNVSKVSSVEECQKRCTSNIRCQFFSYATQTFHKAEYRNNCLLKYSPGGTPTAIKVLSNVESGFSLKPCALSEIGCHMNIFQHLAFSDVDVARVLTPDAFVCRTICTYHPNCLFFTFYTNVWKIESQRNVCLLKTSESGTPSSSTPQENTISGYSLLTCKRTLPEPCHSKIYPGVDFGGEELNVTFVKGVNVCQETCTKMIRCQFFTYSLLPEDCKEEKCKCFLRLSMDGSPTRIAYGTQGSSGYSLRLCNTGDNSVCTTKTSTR
T1 sequence (P03952 391-638 limits assumed): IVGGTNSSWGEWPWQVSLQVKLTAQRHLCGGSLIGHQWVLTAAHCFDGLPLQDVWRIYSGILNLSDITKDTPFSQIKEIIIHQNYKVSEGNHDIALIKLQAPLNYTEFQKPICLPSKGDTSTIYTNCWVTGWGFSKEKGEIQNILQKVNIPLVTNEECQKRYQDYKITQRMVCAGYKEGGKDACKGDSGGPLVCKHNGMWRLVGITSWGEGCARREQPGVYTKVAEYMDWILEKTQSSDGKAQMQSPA
T2 sequence (P00747 97-580 limits assumed): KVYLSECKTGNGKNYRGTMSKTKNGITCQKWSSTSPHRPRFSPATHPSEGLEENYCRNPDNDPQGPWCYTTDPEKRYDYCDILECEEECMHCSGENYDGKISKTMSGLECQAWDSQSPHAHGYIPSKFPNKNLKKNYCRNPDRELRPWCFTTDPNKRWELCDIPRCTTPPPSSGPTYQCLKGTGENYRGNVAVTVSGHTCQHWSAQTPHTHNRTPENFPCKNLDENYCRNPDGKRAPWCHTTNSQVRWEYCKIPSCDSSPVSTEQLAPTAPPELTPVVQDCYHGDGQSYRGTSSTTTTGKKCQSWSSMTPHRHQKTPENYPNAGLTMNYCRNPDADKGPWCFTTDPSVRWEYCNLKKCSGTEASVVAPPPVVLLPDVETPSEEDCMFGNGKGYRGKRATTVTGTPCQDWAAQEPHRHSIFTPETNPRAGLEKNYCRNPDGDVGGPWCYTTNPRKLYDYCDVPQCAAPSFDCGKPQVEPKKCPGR
T2 sequence (P00747 581-810 limits assumed): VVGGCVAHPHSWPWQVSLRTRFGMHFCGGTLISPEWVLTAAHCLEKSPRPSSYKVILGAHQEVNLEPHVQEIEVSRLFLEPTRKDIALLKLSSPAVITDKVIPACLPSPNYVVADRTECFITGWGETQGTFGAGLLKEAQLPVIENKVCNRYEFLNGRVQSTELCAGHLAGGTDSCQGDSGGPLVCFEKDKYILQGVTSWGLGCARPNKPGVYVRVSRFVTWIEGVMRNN

SMILES	Kinact [1]	Kinact [2]	Kinact [3]	Kinact [4]	T1/2 [5]	T1/2 [6]	Kinact [7]	Kinact [8]	pKi [9]	pKi [10]	pKi [11]	pKi [12]
C[S+](C)c1cccc(CS(=O)(=O)Oc2ccc([N+](=O)[O-])cc2)c1	0 M⁻¹ s⁻¹	0 M⁻¹ s⁻¹	0 M⁻¹ s⁻¹	0 M⁻¹ s⁻¹	–	–	–	–	–	–	–	–
CNC(=N)SCc1ccc(S(=O)(=O)Oc2ccc([N+](=O)[O-])cc2)cc1	0 M⁻¹ s⁻¹	0 M⁻¹ s⁻¹	0 M⁻¹ s⁻¹	0 M⁻¹ s⁻¹	–	–	–	–	–	–	–	–
C[S+](C)c1ccc(CS(=O)(=O)Oc2ccc([N+](=O)[O-])cc2)cc1	0 M⁻¹ s⁻¹	0 M⁻¹ s⁻¹	0 M⁻¹ s⁻¹	0 M⁻¹ s⁻¹	–	–	–	–	–	–	–	–
O=[N+]([O-])c1ccc(OS(=O)(=O)Cc2cccc(-[n+]3ccccc3)c2)cc1	0 M⁻¹ s⁻¹	0 M⁻¹ s⁻¹	0 M⁻¹ s⁻¹	0 M⁻¹ s⁻¹	–	–	–	0 M⁻¹ s⁻¹	–	–	–	–
N=C(N)SCc1ccc(CS(=O)(=O)Oc2ccc([N+](=O)[O-])cc2)cc1	–	25 M⁻¹ s⁻¹	0 M⁻¹ s⁻¹	0.117 M⁻¹ s⁻¹	–	–	–	10 M⁻¹ s⁻¹	3.41	2.94	3.49	3.03
N=C(N)SCc1ccc(CS(=O)(=O)Oc2cccc([N+](=O)[O-])c2)cc1	0 M⁻¹ s⁻¹	7.17 M⁻¹ s⁻¹	0 M⁻¹ s⁻¹	0 M⁻¹ s⁻¹	–	–	–	–	–	–	–	–

Second part, the compound after the results:

Kinact [1]	Kinact [2]	Kinact [3]	Kinact [4]	T1/2 [5]	T1/2 [6]	Kinact [7]	Kinact [8]	pKi [9]	pKi [10]	pKi [11]	pKi [12]	SMILES
–	0 M⁻¹ s⁻¹	0 M⁻¹ s⁻¹	0 M⁻¹ s⁻¹	–	–	–	–	–	–	–	–	O=[N+]([O-])c1ccc(OS(=O)(=O)c2ccc(C[n+]3ccccc3)cc2)cc1
0 M⁻¹ s⁻¹	0 M⁻¹ s⁻¹	0 M⁻¹ s⁻¹	0 M⁻¹ s⁻¹	–	–	–	–	–	–	–	–	O=[N+]([O-])c1ccc(OS(=O)(=O)Cc2ccc(-[n+]3ccccc3)cc2)cc1
0.183 M⁻¹ s⁻¹	–	9.67 M⁻¹ s⁻¹	2.08 M⁻¹ s⁻¹	> 120 min	22 min	1.53 M⁻¹ s⁻¹	–	–	–	–	–	N=C(N)SCc1ccc(S(=O)(=O)Oc2ccc([N+](=O)[O-])cc2)cc1
0 M⁻¹ s⁻¹	–	2.45 M⁻¹ s⁻¹	0.833 M⁻¹ s⁻¹	–	–	–	–	–	–	–	–	C[N+](C)(C)Cc1ccc(S(=O)(=O)Oc2ccc([N+](=O)[O-])cc2)cc1
0 M⁻¹ s⁻¹	0 M⁻¹ s⁻¹	0 M⁻¹ s⁻¹	0 M⁻¹ s⁻¹	–	–	–	–	–	–	–	–	C[S+](C)Cc1ccc(S(=O)(=O)Oc2ccc([N+](=O)[O-])cc2)cc1
